Measured values: ChEMBL document CHEMBL3865824, “New (E)-1-alkyl-1H-benzo[d]imidazol-2-yl)methylene)indolin-2-ones: Synthesis, in vitro cytotoxicity evaluation and apoptosis inducing studies” (Eur J Med Chem, 2016)
Activity calls are given as the source filed them. No cut-off for these calls is given here.

Assays:
[1] = Cell cycle arrest in human MDA-MB-231 cells assessed as accumulation at G2/M phase at 2 uM after 24 hrs by propidium iodide staining based FACS analysis (reference value: 26 %); assay type: functional
In short: (§1)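 MDA-MB-231 at 1×10^6 cells/well treated with 1, 2 or 4 µM for 24 h, with a DMSO control. Cells harvested by trypsin, washed with PBS and fixed in 70% ethanol for 30 min at 4 °C. Stained 15 min at room temperature in the dark with PI buffer containing Triton X and DNase-free RNase A. Analysed by flow cytometry; G0/G1, S and G2/M fractions quantified.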

[2] = Cytotoxicity against human PC3 cells assessed as reduction in cell viability after 48 hrs by MTT assay; assay type: functional, cell-based; details: PC-3, 48 h
In short: (§2)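 Cells grown in DMEM or MEM with 10% FBS at 37 °C, 5% CO2. Seeded at 1×10^4 cells/well, incubated 48 h, then exposed to compound for 48 h with vehicle control. MTT (5 mg/mL stock) added for 4 h; formazan dissolved in DMSO, absorbance read at 570 nm. Preliminary screen at 50 µM. Compounds giving >50% inhibition were tested for dose-response curves; IC50 derived by linear regression of % inhibition versus concentration. Mean of three independent experiments in triplicate.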

[3] = Cytotoxicity against human DU145 cells assessed as reduction in cell viability after 48 hrs by MTT assay; assay type: functional, cell-based; details: DU-145, 48 h; in short: as §2
[4] = Cytotoxicity against […] cells assessed as reduction in cell viability after 48 hrs by MTT assay; assay type: functional, cell-based; details: 4T1, 48 h; in short: as §2
[5] = Cytotoxicity against HGC cells assessed as reduction in cell viability after 48 hrs by MTT assay; assay type: functional, cell-based; details: Homo sapiens; in short: as §2
[6] = Selectivity ratio of IC50 for human MCF10A cells to IC50 for human DU145 cells; assay type: ADME, cell-based, MCF-10A; details: MCF10A cells versus DU145 cells, read-out: Ratio IC50
[7] = Selectivity ratio of IC50 for human MCF10A cells to IC50 for […] cells; assay type: ADME, cell-based, MCF-10A; details: MCF10A cells versus 4TI cells, read-out: Ratio IC50
[8] = Selectivity ratio of IC50 for human MCF10A cells to IC50 for human MDA-MB-231 cells; assay type: ADME, cell-based, MCF-10A; details: MCF10A cells versus MDA-MB-231 cells, read-out: Ratio IC50
MDA-MB-231 [9] = assay: Inhibition of F-actin polymerization in human MDA-MB-231 cells assessed as decrease in protein extension at 1 to 4 uM after 12 hrs by rhodamine-phalloidin/hoechst […]-dual staining based confocal microscopic analysis; assay type: cell-based
In short: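 MDA-MB-231 cells (1×10^6/well) were grown on coverslips for 24 h, then exposed 12 h to 1, 2 and 4 μM. After a PBS wash and fixation in 4% paraformaldehyde, F-actin was stained with rhodamine-phalloidin and nuclei with Hoechst […]. Slides were mounted in anti-fade reagent and imaged by confocal microscopy (20× objective).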

[10] = Cell cycle arrest in human MDA-MB-231 cells assessed as accumulation at G2/M phase at 4 uM after 24 hrs by propidium iodide staining based FACS analysis (reference value: 26 %); assay type: functional; in short: as §1
MDA-MB-231 [11] = assay: Induction of apoptosis in human MDA-MB-231 cells assessed as formation of horse-shoe shaped nuclei at 2 uM after 24 hrs by AO/EB-dual staining based fluorescent microscopic analysis; assay type: functional, cell-based
In short: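 MDA-MB-231 plated at 1×10^6 cells/mL and treated at 1, 2 or 4 µM, with a DMSO control. Incubation time is given as 48 h in the methods and 24 h in the figure legend. AO and EB added at 10 µg/mL each. Cells viewed within 10 min by fluorescence microscopy (excitation 488 nm, emission 550 nm) at 200×.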

MDA-MB-231 [12] = assay: Induction of apoptosis in human MDA-MB-231 cells assessed as formation of horse-shoe shaped nuclei at 1 to 4 uM after 24 hrs by DAPI dye-based fluorescent microscopic analysis; assay type: functional, cell-based
In short: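 MDA-MB-231 grown at 1×10^6 cells/well in 6-well plates and treated at 1.0, 2.0 or 4.0 µM for 24 h, with untreated controls. Cells washed twice with PBS, fixed in 4% paraformaldehyde and stained with 10 µg/mL DAPI. Nuclei examined by fluorescence microscopy (excitation 359 nm, emission 461 nm) at 200×.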

MDA-MB-231 [13] = assay: Induction of apoptosis in human MDA-MB-231 cells assessed as loss of mitochondrial membrane potential after 24 hrs by rhodamine-123 -based spectrofluorometric analysis; assay type: functional, cell-based
In short: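 MDA-MB-231 seeded at 5×10^5 cells/mL and allowed to adhere overnight, then treated at 1, 2 or 4 µM for 24 h. Cells collected by trypsin, washed, and stained with rhodamine-123 (10 µg/mL) in PBS for 30 min at room temperature. Cells washed twice and fluorescence read at excitation 480 nm, emission 530 nm. Mean ± SD of three independent experiments in triplicate.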

MDA-MB-231 [14] = assay: Induction of apoptosis in human MDA-MB-231 cells assessed as loss of mitochondrial membrane potential at 4 uM after 24 hrs by rhodamine-123 -based spectrofluorometric analysis relative to control; assay type: functional
In short: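 MDA-MB-231 cells were plated at 5×10^5 cells/mL in 6-well plates, left to adhere overnight, then treated 24 h at 1, 2 and 4 μM. Cells were trypsinized, washed in PBS and loaded with rhodamine-123 (10 μg/mL) in PBS for 30 min at room temperature. After two PBS washes, fluorescence was read by spectrofluorometer (ex 480/em 530 nm). Loss is expressed against control; three independent experiments in triplicate.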

MDA-MB-231 [15] = assay: Induction of apoptosis in human MDA-MB-231 cells assessed as late apoptotic cells at 1 uM after 24 hrs by Annexin V-FITC/propidium iodide-staining based FACS analysis (reference value: 3.6 %); assay type: functional
MDA-MB-231 [16] = assay: Induction of apoptosis in human MDA-MB-231 cells assessed as necrotic cells at 1 uM after 24 hrs by Annexin V-FITC/propidium iodide-staining based FACS analysis (reference value: 2.8 %); assay type: functional
MDA-MB-231 [17] = assay: Induction of apoptosis in human MDA-MB-231 cells assessed as early apoptotic cells at 2 uM after 24 hrs by Annexin V-FITC/propidium iodide-staining based FACS analysis (reference value: 4.1 %); assay type: functional
MDA-MB-231 [18] = assay: Induction of apoptosis in human MDA-MB-231 cells assessed as necrotic cells at 2 uM after 24 hrs by Annexin V-FITC/propidium iodide-staining based FACS analysis (reference value: 2.8 %); assay type: functional
MDA-MB-231 [19] = assay: Induction of apoptosis in human MDA-MB-231 cells assessed as early apoptotic cells at 4 uM after 24 hrs by Annexin V-FITC/propidium iodide-staining based FACS analysis (reference value: 4.1 %); assay type: functional
MDA-MB-231 [20] = assay: Induction of apoptosis in human MDA-MB-231 cells assessed as increase in caspase-3 expression after 24 hrs by Western blot analysis; assay type: functional, cell-based
In short: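 MDA-MB-231 treated at 1, 2 or 4 µM for 24 h. Whole-cell extracts prepared in RIPA buffer. Blots probed with rabbit anti-caspase-3, anti-Bcl2 and anti-β-actin (1:1000) and anti-Bax (1:500), then HRP secondaries and ECL detection. Membranes stripped and reprobed. Bands quantified by densitometry as fold change versus control. Mean ± SEM, n=3.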

[21] = Cytotoxicity against human DU145 cells assessed as growth inhibition at 50 uM after 48 hrs by MTT assay relative to control; assay type: functional; details: DU-145, 48 h, read-out: GI; in short: as §2

For CC(C)n1c(/C=C2/C(=O)Nc3ccc(Br)cc32)nc2ccccc21, the Activity [1] was 18.9%, the IC50 [2] was 10.7 µM and the IC50 [3] was 7.5 µM. It also gave an IC50 [4] of 5.96 µM, an IC50 [5] of 12.4 µM and a selectivity ratio [6] of 8. For the same compound, the selectivity ratio [7] was 9.5, the selectivity ratio [8] was 17 and the inhibition (MDA-MB-231 [9]) was “Active”. The Activity [10] was 14.8%, the Activity (MDA-MB-231 [11]) was “Active” and the Activity (MDA-MB-231 [12]) was “Active”. For the same compound, the Activity (MDA-MB-231 [13]) was “Dose-dependent effect”, the Activity (MDA-MB-231 [14]) was 38.5% and the Activity (MDA-MB-231 [15]) was 4.7%. For the same compound, the Activity (MDA-MB-231 [16]) was 3.4%, the Activity (MDA-MB-231 [17]) was 18.7% and the Activity (MDA-MB-231 [18]) was 3.3%. For the same compound, the Activity (MDA-MB-231 [19]) was 23.4%, the Activity (MDA-MB-231 [20]) was “Dose-dependent effect” and the inhibition of growth at 50 µM [21] was greater than 50%.
